From paper PMC10353488 (Journal of medicinal chemistry, 2020)

Tests used:
S. aureus JE2 = assay: Broth microdilution antibacterial assay, S. aureus JE2; format: cell-based, Staphylococcus aureus; settings: concentrations up to 256 μg/mL
[1] = system: C. trachomatis serovar L2; assay: Inclusion forming units; format: cell-based, Chlamydia trachomatis; settings: for impact on chlamydiae (infectious progeny, IFU): added 8 h after infection, 24 h; for inhibitory activity against chlamydiae (Figure 5a): ACP1b at 50 μg/mL, 40 at 50 μg/mL and 5.20 μg/mL
E. coli K12 = assay: Broth microdilution antibacterial assay, E. coli K12; format: cell-based, Escherichia coli; settings: concentrations up to 256 μg/mL
[2] = Metabolic stability in human liver microsomes; format: in vitro ADME; settings: human liver microsomes with NADPH
D. melanogaster = assay: Toxicity; format: in vivo, Drosophila melanogaster; settings: 0.25, 0.5, and 1.0 mM
Outline: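 Eggs from two different crosses collected for 8 hours in culture flasks on solid agar base (5% w/v) topped with live baker's yeast plus sugar.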

[3] = system: human keratinocyte (HaCaT) cells; assay: Cytotoxicity assay; format: cell-based; settings: 50 μg/mL, 24 h
ClpP = assay: In vitro casein degradation assay without AAA+ chaperone; format: biochemical; settings: FITC-casein 20 μM, 32°C, 3 h
H. influenzae = settings: cited from earlier work
N. meningitidis = settings: cited from earlier work
E. coli ClpP = settings: cited from earlier work
[4] = cited from earlier work
C. trachomatis = settings: cited from earlier work
[5] = system: epithelial cervix adenocarcinoma (HeLa 229) cells; assay: Cytotoxicity assay; format: cell-based, human; settings: 50 μg/mL, 24 h
[6] = target: recombinant ClpP from E. coli (Escherichia coli, UniProt P0A6G7); assay: In vitro casein degradation assay, E. coli ClpP; format: biochemical; settings: 1 or 0.1 (40 only) μM ClpP
HEp-2 cells = assay: Host cell morphology and viability under phase contrast microscopy; format: cell-based, human; settings: 100 μg/mL
Outline: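 HEp-2 cells grown in DMEM with 2% L-glutamine and 10% FBS at 37 °C, infected with C. trachomatis L2 at MOI 1. Test compound added in triplicate at 8 hpi. After 16 h (24 h total incubation), host cell morphology and viability inspected by phase contrast microscopy against untreated control cells.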

human ClpP = human ClpP (Homo sapiens, UniProt Q16740); assay: In vitro casein degradation assay, human ClpP; format: biochemical; settings: 1 μM ClpP
Outline: (§1)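 Human or mouse ClpP ORF minus the mitochondrial localization signal was codon-optimised, C-terminally His6-tagged, and expressed and purified from clpAPX-null E. coli. 1 μM enzyme, without AAA+ chaperone, was preincubated 30 min at 32 °C with compound or DMSO in 25 mM HEPES pH 7.6 buffer before adding 20 μM FITC-casein. Fluorescence (ex 490/em 525 nm) was read every 3 min over 3 h. ≥3 runs, ≥2 protein preparations.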

mouse ClpP = mouse ClpP (Mus musculus, UniProt O88696); assay: In vitro casein degradation assay, mouse ClpP; format: biochemical; settings: 1 μM ClpP
Outline: as §1

[7] = target: recombinant ClpP1 and ClpP2 from C. trachomatis L2 (Chlamydia trachomatis serovar D, UniProt O84712+P38002); assay: In vitro casein degradation assay, chlamydial ClpP1/ClpP2; format: biochemical; settings: 6 μM ClpP1 and ClpP2
Outline: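 C-terminal His6-tagged C. trachomatis L2 ClpP1 and ClpP2 (6 μM each) were purified from clpAPX-null E. coli and used without AAA+ chaperone. Enzyme was preincubated with compound or DMSO for 30 min at 32 °C in HEPES pH 7.6/KCl/MgCl2/DTT/glycerol buffer, then 20 μM FITC-casein was added. Fluorescence (ex 490/em 525 nm) was read every 3 min for 3 h. Unlabeled casein digests were run on SDS-PAGE. ≥3 runs, ≥2 protein preparations.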

Chlamydia = settings: cited from earlier work

mouse ClpP, sequence (O88696 53-272): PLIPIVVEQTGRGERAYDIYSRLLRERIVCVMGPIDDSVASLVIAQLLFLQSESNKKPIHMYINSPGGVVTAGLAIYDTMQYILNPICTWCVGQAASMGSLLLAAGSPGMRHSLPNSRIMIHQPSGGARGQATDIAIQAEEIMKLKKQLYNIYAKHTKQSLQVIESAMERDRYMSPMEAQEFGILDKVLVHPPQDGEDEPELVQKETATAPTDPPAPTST
human ClpP, sequence (Q16740 57-277): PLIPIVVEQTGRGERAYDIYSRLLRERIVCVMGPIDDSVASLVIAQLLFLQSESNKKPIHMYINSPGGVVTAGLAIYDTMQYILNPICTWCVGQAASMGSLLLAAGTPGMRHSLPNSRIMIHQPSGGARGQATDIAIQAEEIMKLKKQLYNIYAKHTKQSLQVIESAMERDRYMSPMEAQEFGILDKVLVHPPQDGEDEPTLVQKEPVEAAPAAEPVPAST
recombinant ClpP from E. coli, sequence (P0A6G7 15-207): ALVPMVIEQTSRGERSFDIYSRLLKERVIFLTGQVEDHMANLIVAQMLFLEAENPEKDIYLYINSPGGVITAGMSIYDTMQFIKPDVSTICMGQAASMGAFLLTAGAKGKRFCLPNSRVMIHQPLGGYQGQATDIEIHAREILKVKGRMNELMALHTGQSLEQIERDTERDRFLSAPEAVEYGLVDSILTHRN

In the case of `Cc1ccccc1N1CCN(C(=O)C(C)(C)S(=O)(=O)c2ccc(C(F)(F)F)cn2)CC1` [Compound 35, 2-methyl-1-(4-(o-tolyl)piperazin-1-yl)-2-((5-(trifluoromethyl)pyridin-2-yl)sulfonyl)propan-1-one], the bacterial death (S. aureus JE2) is reported as “bacterial death was not observed”, the “impact on chlamydiae (infectious progeny, IFU)” value (“impact on chlamydiae” for short) ([1]; 50 μg/mL) is reported as “remarkable impact” and the bacterial death (E. coli K12) is reported as “bacterial death was not observed”.

For `CC(C)(C(=O)NCCOc1ccccc1)S(=O)(=O)c1ccc(C(F)(F)F)cc1` [Compound 24, 2-Methyl-N-(2-Phenoxyethyl)-2-))4-(trifluoromethyl)phenyl(sulfonyl(propenamide], the “CL(int,H) Mean” value [2] was 1840.91 mL/(min*kg bodywgt.), the “toxicity against D. melanogaster (survival rate)” value (“toxicity against D. melanogaster” for short) (D. melanogaster) was “did not show toxicity” and the “impact on chlamydiae” value ([1]; 50 μg/mL) was “remarkable impact”. For the same molecule, the “toxicity towards HaCaT cells” value [3] was “more tolerated”.

With `CC(C)(C(=O)NCCSc1ccc(Cl)cc1)S(=O)(=O)c1ccccc1` [Compound 17, N-(2-((4-Chlorophenyl)thio)ethyl)-2-methyl-2-(phenylsulfonyl)propanamide] the “ClpP-dependent casein degradation in the absence of a chaperone” value (from here on “ClpP-dependent casein degradation”) (ClpP) was “little or no degradation”.

In the case of `CC(C)(C(=O)NCCCc1ccccc1)S(=O)(=O)c1ccc(C(F)(F)F)cn1` [Compound 2], the “antibacterial activity against H. influenzae” value (H. influenzae) is listed as 8 µg/mL, the “antibacterial activity against N. meningitidis” value (N. meningitidis) is listed as 16 µg/mL and the “activation of E. coli ClpP in an enzymatic assay” value (E. coli ClpP) is listed as “activate”. The “fold less potent than ADEP1” value [4] was 10-20 fold, the “inhibitory activity against chlamydiae (Figure 5a)” value [1] was “good inhibitory activity” and the “formation of infectious EBs” value (C. trachomatis) was “drastic decrease”.

With `CC(C)(C(=O)N1CCN(Cc2ccc(Cl)cc2)CC1)S(=O)(=O)c1ccc(C(F)(F)F)cn1` [Compound 40, 2-methyl-1-(4-(4-Chlorobenzyl)piperazin-1-yl)-2-((5-(trifluoromethyl)pyridin-2-yl)sulfonyl) propan-1-one] the “toxicity towards HeLa 229 cells” value [5] was “not toxic”, the “activation of E. coli ClpP” value [6] was “strong activator” and the “ClpP-dependent casein degradation” value (ClpP) was “enabled some species of ClpP to degrade casein”. The “toxicity against D. melanogaster” value (D. melanogaster) was “did not show toxicity”, the “cell toxicity to host cells” value (HEp-2 cells) was “did not observe cell toxicity” and the “activation of human ClpP” value (human ClpP) was “did not activate”. The bacterial death (S. aureus JE2) was “bacterial death was not observed”, the “inclusion yields lower than the untreated cells” value ([1]; 12.5 μg/mL) was “around 60%” and the “impact on chlamydiae” value ([1]; 50 μg/mL) was “remarkable impact”. The “mechanism of action (bacteriostatic or bactericidal)” value ([1]; 50 μg/mL, washout experiment) was “bacteriostatic”, the “activity compared with penicillin” value ([1]; 40 at 50 μg/mL, penicillin at 5 U/mL ~ 3 μg/mL) was “on par with penicillin” and the “activity compared with spectinomycin” value ([1]; 40 at 50 μg/mL, spectinomycin at 128 μg/mL) was “superior activity than spectinomycin”. For the same molecule, the “inhibitory activity against chlamydiae (Figure 5a)” value [1] was “good inhibitory activity”, the “activation of mouse ClpP” value (mouse ClpP) was “did not activate” and the bacterial death (E. coli K12) was “bacterial death was not observed”.

For `CC(C)(C(=O)NCCCc1ccccc1)S(=O)(=O)c1ccccc1` [Compound 9, 2-Methyl-N-(3-Phenylpropyl)-2-(phenylsulfonyl)propanamide], the “ClpP-dependent casein degradation” value (ClpP) was “little or no degradation” and the “activation of chlamydial ClpP1, ClpP2 or the ClpP1/2 dimer” value [7] was “some residual decomposition”.

For `CC(C)(C(=O)NCCCc1ccccc1)S(=O)(=O)c1ccc(C(F)(F)F)cc1` [Compound 11, 2-Methyl-N-(3-Phenylpropyl)-2-((4-(trifluoromethyl)phenyl)sulfonyl)propanamide], the “CL(int,H) Mean” value [2] was 890.58 mL/(min*kg bodywgt.), the “toxicity towards HeLa 229 cells” value [5] was “presented toxicity” and the “ClpP-dependent casein degradation” value (ClpP) was “enabled some species of ClpP to degrade casein”. For the same molecule, the “toxicity against D. melanogaster” value (D. melanogaster) was “did not show toxicity”, the “activation of human ClpP” value (human ClpP) was “activated” and the bacterial death (S. aureus JE2) was “bacterial death was not observed”. For the same molecule, the “impact on chlamydiae” value ([1]; 50 μg/mL) was “remarkable impact”, the “activation of mouse ClpP” value (mouse ClpP) was “activated” and the bacterial death (E. coli K12) was “bacterial death was not observed”. The “toxicity towards HaCaT cells” value [3] was “presented toxicity” and the “activation of chlamydial ClpP1, ClpP2 or the ClpP1/2 dimer” value [7] was “some residual decomposition”.

With `CC(C)(C(=O)NCCSc1ccccc1Cl)S(=O)(=O)c1ccccc1` [Compound 16, N-(2-((2-chlorophenyl)thio)ethyl)-2-methyl-2-(phenylsulfonyl)propanamide] the “ClpP-dependent casein degradation” value (ClpP) was “little or no degradation”.

In the case of `CC(C)(C(=O)NCCOc1ccccc1Cl)S(=O)(=O)c1ccc(C(F)(F)F)cn1` [Compound 28, N-(2-(2-Chlorophenoxy)ethyl)-2-methyl-2-((5-(trifluoromethyl)pyridin-2-yl)sulfonyl) propanamide], the bacterial death (S. aureus JE2) is reported as “bacterial death was not observed” and the bacterial death (E. coli K12) is reported as “bacterial death was not observed”.

In the case of `CC(C)(C(=O)N1CCN(Cc2cccc(Cl)c2)CC1)S(=O)(=O)c1ccc(C(F)(F)F)cn1` [Compound 41, 2-methyl-1-(4-(3-chlorobenzyl)piperazin-1-yl)-2-((5-(trifluoromethyl)pyridin-2-yl)sulfonyl) propan-1-one], the “toxicity against D. melanogaster” value (D. melanogaster) is reported as “did not show toxicity” and the “impact on chlamydiae” value ([1]; 50 μg/mL) is reported as “remarkable impact”.

In the case of 2-bromoethylamine [Compound 21], the bacterial death (S. aureus JE2) is reported as “bacterial death was not observed” and the bacterial death (E. coli K12) is reported as “bacterial death was not observed”.

With `CC(C)(C(=O)NCCOc1ccccc1Cl)S(=O)(=O)c1ccccc1` [Compound 26, N-(2-(2-Chlorophenoxy)ethyl)-2-methyl-2-(Phenylsulfonyl)propanamide] the “toxicity against D. melanogaster” value (D. melanogaster) was “did not show toxicity”.

With “1-(4-(3,4-dichlorophenyl)piperazin-1-yl)-2-((5-(trifluoromethyl)pyridin-2-yl)sulfonyl) propan-1-one [Compound 37]” the “CL(int) Mean” value [2] was 111.96 uL/(min*mg protein), the “CL(int,H) Mean” value [2] was 873.80 mL/(min*kg bodywgt.) and the “T1/2 Mean” value [2] was 6.25 min. For the same molecule, the bacterial death (S. aureus JE2) was “bacterial death was not observed”, the “impact on chlamydiae” value ([1]; 50 μg/mL) was “remarkable impact” and the bacterial death (E. coli K12) was “bacterial death was not observed”. For the same molecule, the “toxicity towards HaCaT cells” value [3] was “more tolerated”.

For `CC(C)(C(=O)NCCSc1ccccc1Cl)S(=O)(=O)c1ccc(C(F)(F)F)cn1` [Compound 1], the “antibacterial activity against H. influenzae” value (H. influenzae) is given as 32 µg/mL, the “antibacterial activity against N. meningitidis” value (N. meningitidis) is given as 64 µg/mL and the “fold less potent than ADEP1” value [4] is given as 10-20 fold. For the same molecule, the “formation of infectious EBs” value (C. trachomatis) was “drastic decrease”.

For `Cc1ccc(CN2CCN(C(=O)C(C)(C)S(=O)(=O)c3ccc(C(F)(F)F)cn3)CC2)cc1` [Compound 42, 2-methyl-1-(4-(4-methylbenzyl)piperazin-1-yl)-2-((5-(trifluoromethyl)pyridin-2-yl)sulfonyl) propan-1-one], the bacterial death (S. aureus JE2) was “bacterial death was not observed”, the bacterial death (E. coli K12) was “bacterial death was not observed” and the “toxicity towards HaCaT cells” value [3] was “more tolerated”.

In the case of `C[C@H]1c2cccc(O)c2C(=O)C2=C(O)[C@]3(O)C(=O)C(C(N)=O)=C(O)[C@@H](N(C)C)[C@@H]3[C@@H](O)[C@@H]21.O` [Doxycycline], the “minimal chlamydicidal concentrations (MCCs)” value (Chlamydia) is given as 1 µg/mL.

For `CC(C)(C(=O)NCCSc1ccc(Cl)cc1)S(=O)(=O)c1ccc(C(F)(F)F)cn1` [Compound 20], the “toxicity against D. melanogaster” value (D. melanogaster) was “did not show toxicity”.

In the case of `CC[C@H]1OC(=O)[C@H](C)[C@@H](O[C@H]2C[C@@](C)(OC)[C@@H](O)[C@H](C)O2)[C@H](C)[C@@H](O[C@@H]2O[C@H](C)C[C@H](N(C)C)[C@H]2O)[C@](C)(O)C[C@@H](C)CN(C)[C@H](C)[C@@H](O)[C@]1(C)O` [Azithromycin], the “minimal chlamydicidal concentrations (MCCs)” value (Chlamydia) is given as 4 µg/mL.

With `CC(C)(C(=O)NCCOc1ccccc1)S(=O)(=O)c1ccc(C(F)(F)F)cn1` [Compound 25, 2-Methyl-N-(2-Phenoxyethyl)-2-))5-(trifluoromethyl)pyridin-2-yl(sulfonyl(propenamide] the “CL(int,H) Mean” value [2] was 1461.60 mL/(min*kg bodywgt.), the bacterial death (S. aureus JE2) was “bacterial death was not observed” and the “impact on chlamydiae” value ([1]; 50 μg/mL) was “remarkable impact”. The bacterial death (E. coli K12) was “bacterial death was not observed”.
